Here are results for five compounds from paper PMC4926610 (Journal of natural products, 2016).

For one assay, the target named is p97 (wt-p97) (Homo sapiens, UniProt P55072). Kind of assay: Malachite green assay for p97 ATPase activity. In kind it is biochemical. An outline of the steps: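 Hydrolysis started with 2.0 mM ATP at 37 °C. Aliquots taken at 2, 4, 6, 8 and 10 min were quenched in malachite green/ammonium molybdate/HCl/Tween 20 reagent. IC50 was taken from dose–response curves.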

The next assay deals with p97-cys0 (Homo sapiens, UniProt P55072). Kind of assay: Malachite green ATPase assay, cysteineless p97. It counts as biochemical. Particulars: Figure 6A.
Sequence of p97-cys0 (P55072 2-806): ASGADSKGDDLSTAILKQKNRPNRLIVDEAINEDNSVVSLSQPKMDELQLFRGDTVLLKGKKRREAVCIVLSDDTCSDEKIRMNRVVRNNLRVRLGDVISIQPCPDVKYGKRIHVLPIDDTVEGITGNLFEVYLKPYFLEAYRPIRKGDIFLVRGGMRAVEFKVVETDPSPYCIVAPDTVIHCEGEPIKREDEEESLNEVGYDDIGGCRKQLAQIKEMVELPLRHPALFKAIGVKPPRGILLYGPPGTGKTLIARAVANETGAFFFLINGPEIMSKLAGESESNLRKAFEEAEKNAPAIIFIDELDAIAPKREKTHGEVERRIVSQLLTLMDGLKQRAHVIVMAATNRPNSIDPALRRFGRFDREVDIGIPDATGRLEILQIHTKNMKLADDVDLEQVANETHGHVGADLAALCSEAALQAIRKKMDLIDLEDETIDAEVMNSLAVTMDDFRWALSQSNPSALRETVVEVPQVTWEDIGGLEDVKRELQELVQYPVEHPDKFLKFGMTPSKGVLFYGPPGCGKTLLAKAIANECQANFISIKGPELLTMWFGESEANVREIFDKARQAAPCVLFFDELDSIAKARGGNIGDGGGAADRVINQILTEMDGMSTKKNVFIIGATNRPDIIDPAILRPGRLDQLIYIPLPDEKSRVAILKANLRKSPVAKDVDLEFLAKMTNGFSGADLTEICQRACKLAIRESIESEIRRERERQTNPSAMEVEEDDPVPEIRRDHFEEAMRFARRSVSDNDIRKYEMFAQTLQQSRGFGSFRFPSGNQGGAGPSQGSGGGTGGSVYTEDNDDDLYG
For the next assay, the target named is p97-C209A (Homo sapiens, UniProt P55072, C209A). Kind of assay: biochemical.
Sequence of p97-C209A (P55072 whole entry C209A): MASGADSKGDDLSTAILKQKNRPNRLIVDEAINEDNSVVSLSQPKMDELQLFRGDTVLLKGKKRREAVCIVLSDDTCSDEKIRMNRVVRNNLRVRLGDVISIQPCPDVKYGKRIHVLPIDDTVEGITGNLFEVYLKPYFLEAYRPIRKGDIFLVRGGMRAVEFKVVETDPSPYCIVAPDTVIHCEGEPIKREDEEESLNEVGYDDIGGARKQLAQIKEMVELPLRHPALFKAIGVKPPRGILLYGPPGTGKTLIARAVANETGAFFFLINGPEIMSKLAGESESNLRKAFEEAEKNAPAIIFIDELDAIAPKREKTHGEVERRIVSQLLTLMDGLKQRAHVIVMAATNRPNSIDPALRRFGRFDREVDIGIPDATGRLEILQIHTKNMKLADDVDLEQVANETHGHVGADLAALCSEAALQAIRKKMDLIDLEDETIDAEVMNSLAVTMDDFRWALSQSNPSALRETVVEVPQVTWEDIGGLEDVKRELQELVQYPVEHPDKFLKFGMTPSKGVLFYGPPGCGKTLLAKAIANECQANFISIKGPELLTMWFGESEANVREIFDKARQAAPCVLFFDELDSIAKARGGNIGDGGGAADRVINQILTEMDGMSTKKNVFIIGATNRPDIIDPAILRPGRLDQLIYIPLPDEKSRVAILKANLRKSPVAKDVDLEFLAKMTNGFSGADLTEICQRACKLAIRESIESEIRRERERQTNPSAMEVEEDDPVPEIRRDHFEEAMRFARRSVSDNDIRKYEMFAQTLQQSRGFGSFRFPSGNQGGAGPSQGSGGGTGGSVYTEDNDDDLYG
The next assay addresses chaperonin GroEL (Escherichia coli, UniProt P0A6F5). The experiment in a line: Malachite green ATPase assay, GroEL. It counts as biochemical.
Assay [1] has as its target type I AAA+ chaperone ClpX (Escherichia coli, UniProt P0A6H1). Kind of assay: Malachite green ATPase assay, ClpX. It counts as biochemical.
Assay [2] deals with N-ethylmaleimide sensitive factor (NSF) (Homo sapiens, UniProt P46459). Kind of assay: Malachite green ATPase assay, NSF. In kind it is biochemical.
Sequence of N-ethylmaleimide sensitive factor (NSF) (P46459 whole entry, species assumed): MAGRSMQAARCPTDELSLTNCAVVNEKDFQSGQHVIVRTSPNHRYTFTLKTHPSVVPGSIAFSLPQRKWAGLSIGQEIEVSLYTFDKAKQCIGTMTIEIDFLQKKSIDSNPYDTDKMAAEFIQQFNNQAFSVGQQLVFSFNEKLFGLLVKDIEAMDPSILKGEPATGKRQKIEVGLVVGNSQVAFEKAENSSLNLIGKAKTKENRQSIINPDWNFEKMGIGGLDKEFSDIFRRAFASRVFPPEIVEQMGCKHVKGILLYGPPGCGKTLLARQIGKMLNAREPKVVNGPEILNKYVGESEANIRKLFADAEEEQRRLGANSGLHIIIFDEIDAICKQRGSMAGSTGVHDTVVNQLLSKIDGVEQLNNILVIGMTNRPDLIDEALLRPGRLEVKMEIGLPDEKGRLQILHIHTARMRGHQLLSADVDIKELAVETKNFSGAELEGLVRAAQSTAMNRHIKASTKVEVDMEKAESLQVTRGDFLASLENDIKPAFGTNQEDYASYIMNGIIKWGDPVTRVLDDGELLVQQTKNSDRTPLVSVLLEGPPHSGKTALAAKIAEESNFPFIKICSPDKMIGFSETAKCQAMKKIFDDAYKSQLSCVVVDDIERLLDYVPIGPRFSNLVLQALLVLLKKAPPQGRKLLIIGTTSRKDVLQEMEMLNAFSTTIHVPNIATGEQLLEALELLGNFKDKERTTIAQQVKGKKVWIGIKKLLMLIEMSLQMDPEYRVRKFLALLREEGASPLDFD
The target in another assay is p97 (Homo sapiens, UniProt P55072). In kind it is biochemical. The following applies: 100.0 μM compound, 1.0 μM p97, 6 h at 21 °C, then dialysis; Figure 6B. The method in brief: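 Dialysed into assay buffer, fresh buffer 3 times every 2 h. ATPase started with 2.0 mM ATP; aliquots every 10 min up to 1 h into malachite green, citrate-quenched, OD660 converted to phosphate via standard curve, plotted against time.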
Sequence of p97 (P55072 whole entry): as the sequence (P55072 whole entry C209A) above, with A209C counted along it

Assay [3] deals with HEK293 cells stably expressing Ub^G76 VGFP. The experiment in a line: Ub^G76 VGFP ubiquitin fusion degradation. It counts as cell-based, human. The following applies: 10.0, 20.0 and 50.0 μM. The method in brief: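 Stable reporter HEK293 lines seeded at 2 × 10^6 cells in phenol-red free DMEM plus 10% FBS, grown 18 h at 37 °C under 5% CO2. Then treated with 10.0, 20.0 or 50.0 μM test compound (0.1% final DMSO). DMSO 0.1% negative control and MG132 10.0 μM positive control were included. GFP-positive cells counted by flow cytometry: 488 nm excitation, 530/30 emission, 10 000 events gated on FSC/SSC.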

The conditions of assay [4]: isolated from Rhodotorula glutinis T-110; cited from earlier work.

Entries after “also recorded” stand apart in the source; their conditions may differ.

Sequence of p97 (wt-p97) (P55072 whole entry): as the sequence (P55072 whole entry C209A) above, with A209C counted along it
Sequence of type I AAA+ chaperone ClpX (P0A6H1 whole entry): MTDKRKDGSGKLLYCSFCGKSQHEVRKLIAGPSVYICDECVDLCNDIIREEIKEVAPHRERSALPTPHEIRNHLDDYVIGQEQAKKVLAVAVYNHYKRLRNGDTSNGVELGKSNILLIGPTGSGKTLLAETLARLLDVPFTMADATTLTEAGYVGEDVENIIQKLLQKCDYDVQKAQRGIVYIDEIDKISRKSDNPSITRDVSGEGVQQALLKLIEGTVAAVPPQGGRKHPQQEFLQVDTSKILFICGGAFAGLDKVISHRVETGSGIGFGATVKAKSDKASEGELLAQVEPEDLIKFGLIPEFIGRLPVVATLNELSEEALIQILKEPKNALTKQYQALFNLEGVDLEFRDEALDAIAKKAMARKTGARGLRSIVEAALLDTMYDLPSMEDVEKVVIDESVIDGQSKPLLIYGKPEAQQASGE
Sequence of chaperonin GroEL (P0A6F5 whole entry): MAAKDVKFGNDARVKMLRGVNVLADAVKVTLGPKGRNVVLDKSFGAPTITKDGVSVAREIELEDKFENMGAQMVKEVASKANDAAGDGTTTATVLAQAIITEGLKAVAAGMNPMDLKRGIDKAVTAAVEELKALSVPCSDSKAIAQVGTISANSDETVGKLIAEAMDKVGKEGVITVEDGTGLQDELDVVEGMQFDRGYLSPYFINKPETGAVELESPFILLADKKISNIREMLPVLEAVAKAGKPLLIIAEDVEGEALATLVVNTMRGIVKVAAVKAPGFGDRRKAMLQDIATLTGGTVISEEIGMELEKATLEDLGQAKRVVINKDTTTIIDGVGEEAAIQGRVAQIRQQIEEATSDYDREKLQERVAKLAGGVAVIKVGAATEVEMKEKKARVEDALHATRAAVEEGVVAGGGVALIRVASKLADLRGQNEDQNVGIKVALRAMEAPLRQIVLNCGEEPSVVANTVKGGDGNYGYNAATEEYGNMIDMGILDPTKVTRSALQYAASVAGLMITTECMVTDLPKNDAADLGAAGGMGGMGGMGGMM

Turning to `C=C1OC(=O)C2(C1=O)[C@H](/C=C/C=C/CCC)C=C[C@@H](O)[C@@H]2O` (mixture of isomers) [compound 2, oxaspirol B], the “effect of ATP concentration on IC50 of p97 inhibition” value on p97 (wt-p97) (data not shown) is on record as “no effect”. The “p97 ATPase inhibitory activity (in words)” value at p97 (wt-p97) (malachite green-based ATPase assay) is given as “moderate; also recorded: showed activity”. In addition, on p97-cys0, the “activity against cysteine-less p97 variant Cys0 (in words)” value is reported as “no activity”. In addition, the IC50 against p97-C209A is 18 ± 4.7 µM; against chaperonin GroEL, more than 200 µM; in assay [1], more than 200 µM; in assay [2], more than 200 µM. Besides, at p97, the “inhibition of p97 ATPase after extensive dialysis (reversibility)” value is on record as “No inhibition of p97 was evident after extensive dialysis; also recorded: p97 ATPase activity is restored”. The “rescue of Ub^G76 VGFP reporter (number of GFP positive cells by FACS)” value in assay [3] is recorded as “dose-dependent inhibition of GFP fluorescence loss; also recorded: rescued in the presence of 2 in a dose-dependent manner”.
The compound `C=C1OC(=O)[C@]2(C1=O)[C@H](/C=C/C=C/CCC)C=C[C@@H](OC(C)=O)[C@@H]2OC(C)=O` (single isomer, unassigned; isomer 5a) [5a, 9,10-Diacetyloxaspirol B Isomer 5a] gave an IC50 against p97 (wt-p97) of more than 200 µM.
On p97 (wt-p97), `C=C1OC(=O)[C@@]2(C1=O)[C@H](/C=C/C=C/CCC)C=C[C@@H](OC(C)=O)[C@@H]2OC(C)=O` (single isomer, unassigned; isomer 5b) [5b, 9,10-Diacetyloxaspirol B Isomer 5b] came in with an IC50 of more than 200 µM.
In the case of `CCCC=CC=C[C@@H]1C=C[C@@H](O)[C@H](O)[C@]12C(=O)OC(C)[C@@H]2O` (stereo partly drawn) [compound 1, (4R,5R,6R,9R,10R)-6-(hepta-1,3-dien)yl-4,9,10-trihydroxy-3-methyl-2-oxaspiro[4,5]dec-7-en-1-one], the “antibacterial activity (in words)” value in assay [4] is on record as “weakly active”.
`C[C@H]1CCC/C=C/C(=O)c2c(O)cc(O)cc2CC(=O)O1` [dehydrocurvularin, reference compound]: on p97, the “inhibition of p97 ATPase after extensive dialysis (reversibility)” value was “continued inhibition even after extensive dialysis”.
